In ChEMBL document CHEMBL3593210, “Pentamidine analogs as inhibitors of [(3)H]MK-801 and [(3)H]ifenprodil binding to rat brain NMDA receptors” (Bioorg Med Chem, 2015):
pIC50: −log10 of the molar value.

Experiments:
[1] = target: Glutamate NMDA receptor; assay: Displacement of [3H]-MK-801 from rat cortical membranes NMDA receptor by beta counting analysis in absence of spermine
Procedure, shortened: (§1)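 Membranes from rat frontoparietal cortex and hippocampus, prepared in 50 mM Tris acetate pH 7.0. 5 nM [3H]MK-801 was incubated with membranes (~1 mg wet tissue) for 3 h at 23 °C in 10 mM Tris acetate pH 7.0 with 10 µM glutamate and glycine, in triplicate, with or without 30 µM spermine. Compounds were tested at 3–4 concentrations. Nonspecific binding was set with 100 µM (S)-ketamine. Bound ligand was filtered and scintillation-counted. Spermine sensitivity = IC50 (with spermine)/IC50 (without).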

[2] = target: Glutamate NMDA receptor; assay: Displacement of [3H]-MK-801 from rat cortical membranes NMDA receptor by beta counting analysis in presence of 30 uM spermine; procedure, shortened: as §1
[3] = target: Glutamate NMDA receptor (Rattus norvegicus) (UniProt P35439+Q00959+Q00960+Q00961+Q62645+Q8VHN2+Q9R1M7); assay: Ratio of IC50 for displacement of [3H]-MK-801 from rat cortical membranes NMDA receptor in presence of 30 uM spermine to IC50 for displacement of [3H]-MK-801 from rat cortical membranes NMDA receptor in absence of 30 spermine; procedure, shortened: as §1
[4] = target: Glutamate NMDA receptor; assay: Displacement of [3H]-ifenprodil from rat cortical membranes NMDA receptor by beta counting analysis in absence of spermine

| Structure (SMILES) | pIC50 [1] | pIC50 [2] | Ratio IC50 [3] | pIC50 [4] |
| --- | --- | --- | --- | --- |
| N=C(N)c1ccc(NC(=O)CCCCCCCCC(=O)Nc2ccc(C(=N)N)cc2)cc1 | 4.80 | 4.20 | 4.07 |  |
| N=C(N)c1ccc(N2CCN(c3ccc(C(=N)N)cc3)CC2)cc1 | 5.51 | 4.15 | 26.2 | 4.77 |
| N=C(N)c1ccc(OCCCCOc2ccc(C(=N)N)cc2)cc1 | 4.75 |  |  |  |
| CC(C)/N=C(\N)c1ccc(N2CCCN(c3ccc(/C(N)=N/C(C)C)cc3)CC2)cc1 | 4.75 | 3.41 | 25.3 |  |
| N=C(N)c1ccc(NCCCNc2ccc(C(=N)N)cc2)cc1 | 5.00 | 3.83 | 17 | 4.11 |
| N=C(N)c1ccc(C(=O)NCCCCCNC(=O)c2ccc(C(=N)N)cc2)cc1 | 3.16 | < 3.00 |  |  |
| N=C(N)c1ccc(NCCCCNc2ccc(C(=N)N)cc2)cc1 | 5.34 | 4.07 | 17.2 |  |
| c1cc(N2CCCN(c3ccc(C4=NCCN4)cc3)CC2)ccc1C1=NCCN1 | 5.52 | 4.04 | 30.1 |  |
| N=C(N)c1ccc(NC(=O)c2ccc(C(=O)Nc3ccc(C(=N)N)cc3)cc2)cc1 | 4.27 | 4.28 | 0.96 |  |
| N=C(N)c1ccc(-c2ccc(-c3ccc(C(=N)N)s3)s2)s1 | 5.27 | 5.17 | 1.5 |  |
| CCCC/N=C(/N)c1ccc(N2CCN(c3ccc(/C(N)=N\CCCC)cc3)CC2)cc1 | 4.99 | 3.86 | 16 |  |
| CCCNC(=N)c1ccc(N2CCN(c3ccc(C(=N)NCCC)cc3)CC2)cc1 | 4.80 | 3.43 | 21.8 |  |
| N=C(N)c1ccc(-c2ccc(-c3ccc(C(=N)N)cc3)o2)cc1 [FURAMIDINE] | 5.37 | 5.13 | 2.37 |  |
| N=C(NCCO)c1ccc(N2CCCN(c3ccc(/C(N)=N/CCO)cc3)CC2)cc1 | 5.03 | 3.49 | 35.7 |  |
| N=C(N)c1ccc(NC(=O)CCCCCCC(=O)Nc2ccc(C(=N)N)cc2)cc1 | 4.64 | 3.77 | 7.25 |  |
| N=C(NCCCO)c1ccc(N2CCCN(c3ccc(/C(N)=N/CCCO)cc3)CC2)cc1 | 4.39 | 3.37 | 9.72 |  |
| N=C(N)c1ccc(NC(=O)CCCCC(=O)Nc2ccc(C(=N)N)cc2)cc1 | 3.78 | 3.36 | 3.46 |  |
| CC(C)/N=C(/N)c1ccc(N2CCN(c3ccc(/C(N)=N\C(C)C)cc3)CC2)cc1 | 4.67 | 3.26 | 32.9 |  |
| N=C(N)c1ccc(NC(=O)CCCCCC(=O)Nc2ccc(C(=N)N)cc2)cc1 | < 3.00 | < 3.00 |  |  |
| N=C(N)c1ccc(-c2ccc(-c3ccc(-c4ccc(C(=N)N)cc4)nc3)cn2)cc1 | 4.57 | 4.52 | 1.24 |  |
| N=C(NC1CCCC1)c1ccc(N2CCN(c3ccc(C(=N)NC4CCCC4)cc3)CC2)cc1 | 5.03 | 3.80 | 19.3 |  |
| N=C(N)c1ccc(NCCCCCCCCNc2ccc(C(=N)N)cc2)cc1 | 5.14 | 4.51 | 4.37 |  |
| NC(N)=NCCCCN=C(N)N [ARCAINE] | 5.34 | 3.71 |  | 4.61 |
| NCCCCCCCCCCCCN |  | 3.61 | 32.9 | 3.02 |
| N=C(N)c1ccc(NC(=O)CCCCCCCC(=O)Nc2ccc(C(=N)N)cc2)cc1 | 4.58 | 3.95 | 4.25 |  |
| N=C(NC1CC1)c1ccc(N2CCN(c3ccc(C(=N)NC4CC4)cc3)CC2)cc1 | 4.71 | 3.33 | 21.8 |  |

| Structure (SMILES) | pIC50 [1] | pIC50 [2] | Ratio IC50 [3] | pIC50 [4] |
| --- | --- | --- | --- | --- |
| CCCCNC(=N)c1ccc(N2CCCN(c3ccc(C(=N)NCCCC)cc3)CC2)cc1 | 5.00 | 3.99 | 11.2 |  |
| C/N=C(\N)c1ccc(-c2ccc(-c3ccc(/C(N)=N/C)cc3)o2)cc1 | 5.16 | 4.62 | 3.47 |  |
| c1cc(N2CCN(c3ccc(C4=NCCN4)cc3)CC2)ccc1C1=NCCN1 | 5.19 | 3.97 | 15.1 |  |
| N=C(NC1CC1)c1ccc(N2CCCN(c3ccc(C(=N)NC4CC4)cc3)CC2)cc1 | 4.95 | 3.67 | 19.9 |  |
| CC(C)(C)/N=C(\N)c1ccc(N2CCCN(c3ccc(/C(N)=N/C(C)(C)C)cc3)CC2)cc1 | 4.46 | 3.25 | 16.8 |  |
| N=C(N)c1ccc(C(=O)NCCCCNC(=O)c2ccc(C(=N)N)cc2)cc1 | < 3.00 | < 3.00 |  |  |
| N=C(N)c1ccc(OCCCOc2ccc(C(=N)N)cc2)cc1 [PROPAMIDINE] | 5.26 |  |  |  |
| N=C(N)c1ccc(NC(=O)c2ccc(C(=O)Nc3ccc(C(=N)N)cc3)o2)cc1 | 3.82 | 3.82 | 1.01 |  |
| N=C(N)c1ccc(C(=O)NCCCNC(=O)c2ccc(C(=N)N)cc2)cc1 | < 3.00 | < 3.00 |  |  |
| N=C(N)c1ccc(NCCCCCCNc2ccc(C(=N)N)cc2)cc1 | 5.36 | 4.62 | 5.26 |  |
| N=C(N)c1ccc(-c2ccc(-c3nc4ccc(C(=N)N)cc4[nH]3)s2)cc1 | 5.49 | 4.87 | 4.14 |  |
| N=C(N)c1ccc(NC(=O)CCCCCCCCCCC(=O)Nc2ccc(C(=N)N)cc2)cc1 | 5.02 | 4.56 | 2.98 |  |
| N=C(NC1CCCC1)c1ccc(N2CCCN(c3ccc(C(=N)NC4CCCC4)cc3)CC2)cc1 | 5.09 | 4.07 | 10.6 |  |
| N=C(N)c1ccc(-c2ccc(-c3ccc(C(=N)N)cc3)c(F)c2)cc1 | 5.00 | 4.47 | 4.63 |  |
| c1cc(N2CCN(c3ccc(C4=NCCCN4)cc3)CC2)ccc1C1=NCCCN1 | 4.62 | 3.58 | 13.6 |  |
| CC/N=C(\N)c1ccc(-c2ccc(-c3ccc(/C(N)=N/CC)cc3)o2)cc1 | 4.91 | 4.51 | 2.56 |  |
| N=C(N)c1ccc(C(=O)Nc2cccc(NC(=O)c3ccc(C(=N)N)cc3)n2)cc1 | 3.90 | 3.63 | 1.85 |  |
| c1cc(N2CCCN(c3ccc(C4=NCCCN4)cc3)CC2)ccc1C1=NCCCN1 | 4.89 | 3.84 | 11.7 |  |
| N=C(N)c1ccc(C(=O)NCCCCCCNC(=O)c2ccc(C(=N)N)cc2)cc1 | 3.58 | 2.92 | 4.59 |  |
| N=C(N)c1ccc(-c2ccc(-c3ccc(C(=N)N)cc3)s2)cc1 | 5.18 | 4.75 | 2.61 |  |
| N=C(N)c1ccc(NCCCCCCCNc2ccc(C(=N)N)cc2)cc1 | 5.33 | 4.60 | 5.37 |  |
| N=C(N)c1ccc(-c2ccc(-c3ccc(-c4ccc(C(=N)N)o4)s3)s2)o1 | 5.30 | 4.93 | 4.26 |  |
| N=C(N)c1ccc(NC(=O)c2cccc(C(=O)Nc3ccc(C(=N)N)cc3)c2)cc1 | 4.37 | 4.44 | 0.97 |  |
| CC(C)NC(=N)c1ccc(NC(=O)c2ccc(C(=O)Nc3ccc(C(=N)NC(C)C)cc3)o2)cc1 | 4.97 | 3.76 | 16.9 |  |
| N=C(N)NCCCCNC(=N)N |  |  | 33.6 |  |
